Data: ChEMBL document CHEMBL2177043, “HIV-1 X4 activities of polycationic "viologen" based dendrimers by interaction with the chemokine receptor CXCR4: study of structure-activity relationship” (J Med Chem, 2012)
Active and inactive are the calls of the source. No cut-off for these calls is given here.

Tests used:
[1] = target: T1, C-X-C chemokine receptor type 4 (Homo sapiens, UniProt P61073); assay: Agonist activity against CXCR4 expressed in U87.CD.CXCR4 cells assessed as stimulation of calcium signaling incubated for 10 mins by FLIPR; type: functional, cell-based
T1 sequence (P61073 whole entry): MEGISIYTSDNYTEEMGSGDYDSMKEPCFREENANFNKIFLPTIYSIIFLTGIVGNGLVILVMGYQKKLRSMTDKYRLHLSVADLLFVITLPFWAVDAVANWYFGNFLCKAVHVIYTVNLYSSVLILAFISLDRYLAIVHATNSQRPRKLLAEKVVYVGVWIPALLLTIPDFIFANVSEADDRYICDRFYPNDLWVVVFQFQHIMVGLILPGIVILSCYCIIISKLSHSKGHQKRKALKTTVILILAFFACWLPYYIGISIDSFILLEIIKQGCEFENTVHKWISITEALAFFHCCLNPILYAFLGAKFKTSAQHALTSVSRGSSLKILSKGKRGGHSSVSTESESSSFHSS
Outline: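 U87.CD4 cells stably carrying CXCR4 or CCR5, trypsinized and seeded at 2 × 10⁴ cells/well on 0.2% gelatin the day before. Loaded with Fluo-3 AM (4 μM, 45 min, 37 °C), washed, then exposed to test agents alone at varied concentrations in assay buffer for 10 min at 37 °C. Cytosolic Ca²⁺ rise monitored over time by FLIPR to detect any agonist-triggered signal.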

[2] = target: T2, C-C chemokine receptor type 5 (Homo sapiens, UniProt P51681); assay: Antagonist activity against CCR5 expressed in U87.CD4.CCR5 cells assessed as inhibition of CCL3L1-induced calcium signaling incubated for 10 mins by FLIPR; type: functional, cell-based
T2 sequence (P51681 whole entry, looked up): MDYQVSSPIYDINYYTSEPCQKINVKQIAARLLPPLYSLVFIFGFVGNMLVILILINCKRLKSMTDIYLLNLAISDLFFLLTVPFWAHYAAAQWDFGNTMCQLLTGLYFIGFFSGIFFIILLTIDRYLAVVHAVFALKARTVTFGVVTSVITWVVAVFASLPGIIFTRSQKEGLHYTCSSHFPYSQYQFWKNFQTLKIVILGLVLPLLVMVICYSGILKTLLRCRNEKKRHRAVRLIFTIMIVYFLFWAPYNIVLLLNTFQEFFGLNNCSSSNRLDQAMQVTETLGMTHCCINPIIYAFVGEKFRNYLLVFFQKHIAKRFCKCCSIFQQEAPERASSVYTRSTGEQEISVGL
Outline: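 U87.CD4.CCR5 cells seeded at 2 × 10⁴/well on 0.2% gelatin the day before, loaded with 4 μM Fluo-3 AM for 45 min at 37 °C, washed, then preincubated with compounds at varied concentrations in assay buffer for 10 min at 37 °C. Stimulated with 10 ng/mL LD78β (CCL3L1); Ca²⁺ flux recorded by FLIPR.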

[3] = Cytotoxicity against human PBMC cells by MTT assay; type: cell-based
[4] = tested on: Human immunodeficiency virus 1; assay: Antiviral activity against X4 HIV1 NL4.3 infected in human PBMC assessed as inhibition of viral replication pre-incubated for 30 mins measured 5 days post infection by MTT assay; type: functional, organism-based; details: Human immunodeficiency virus 1, NL4.3
Outline: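 Human PBMC infected with HIV-1 NL4.3. IC₅₀ is the concentration inhibiting viral replication by 50%, averaged over two independent experiments. Cytotoxicity (CC₅₀, 50% loss of PBMC viability) evaluated in the same assay.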

[5] = Cytotoxicity against human MT4 cells by MTT assay; type: cell-based
[6] = tested on: Human immunodeficiency virus 1; assay: Antiviral activity against X4 HIV1 NL4.3 infected in human MT4 cells assessed as inhibition of viral replication pre-incubated for 30 mins […]; type: functional, organism-based; details: Human immunodeficiency virus 1, NL4.3, MT4
[7] = target: T1, C-X-C chemokine receptor type 4; assay: Antagonist activity against CXCR4 expressed in U87.CD.CXCR4 cells assessed as inhibition of CXCL12-induced calcium signaling incubated for 10 mins by FLIPR; type: functional, cell-based
Outline: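 U87.CD4.CXCR4 cells seeded at 2 × 10⁴/well on 0.2% gelatin the day before, loaded with 4 μM Fluo-3 AM for 45 min at 37 °C, washed, then preincubated with compounds at varied concentrations in assay buffer for 10 min at 37 °C. Challenged with 25 ng/mL CXCL12; Ca²⁺ flux followed over time by FLIPR.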

[8] = target: T1, C-X-C chemokine receptor type 4; assay: Inhibition of CXCL-12'AF647 binding to CXCR4 in human SUPT1 cells incubated for 15 mins by FACS; type: cell-based
Outline: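 SupT1 cells (high CXCR4) washed, then incubated 15 min at room temperature with compounds at varied concentrations in HBSS containing 20 mM HEPES and 0.2% BSA, pH 7.4. CXCL12-AF647 added at 25 ng/mL final for 30 min at room temperature. Cells washed, fixed in 1% paraformaldehyde, and read by flow cytometry on FL4.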

[9] = target: T1, C-X-C chemokine receptor type 4; assay: Inhibition of anti-CXCR4 mAbs clone 1D9 binding to CXCR4 in human SUPT1 cells incubated for 30 mins by FACS
[10] = target: T1, C-X-C chemokine receptor type 4; assay: Inhibition of anti-CXCR4 mAbs clone 173 binding to CXCR4 in human SUPT1 cells incubated for 30 mins by FACS
[11] = target: T1, C-X-C chemokine receptor type 4; assay: Inhibition of anti-CXCR4 mAbs clone 12G5 binding to CXCR4 in human SUPT1 cells incubated for 30 mins by FACS
[12] = target: T2, C-C chemokine receptor type 5; assay: Agonist activity against CCR5 expressed in U87.CD4.CCR5 cells assessed as stimulation of calcium signaling incubated for 10 mins by FLIPR
[13] = target: T2, C-C chemokine receptor type 5; assay: Antagonist activity against CCR5 expressed in U87.CD4.CCR5 cells assessed as inhibition of CCL3L1-induced calcium signaling incubated for 10 mins by FLIPR

Compound	Activity [1]	IC50 [2] [nM]	CC50 [3] [µg/mL]	IC50 [4] [µg/mL]	CC50 [5] [µg/mL]	IC50 [6] [µg/mL]	IC50 [7] [nM]	inhibition [7]	IC50 [8] [nM]	IC50 [9] [nM]	inhibition [9]	IC50 [10] [nM]	inhibition [10]	IC50 [11] [nM]	inhibition [11]	Activity [12]	inhibition [13]
CC[n+]1ccc(-c2cc[n+](Cc3cc(C[n+]4ccc(-c5cc[n+](CC)cc5)cc4)cc(-[n+]4ccc(-c5cc[n+](-c6cc(C[n+]7ccc(-c8cc[n+](CC)cc8)cc7)cc(C[n+]7ccc(-c8cc[n+](CC)cc8)cc7)c6)cc5)cc4)c3)cc2)cc1.F[P-](F)(F)(F)(F)F.F[P-](F)(F)(F)(F)F.F[P-](F)(F)(F)(F)F.F[P-](F)(F)(F)(F)F.F[P-](F)(F)(F)(F)F.F[P-](F)(F)(F)(F)F.F[P-](F)(F)(F)(F)F.F[P-](F)(F)(F)(F)F.F[P-](F)(F)(F)(F)F.F[P-](F)(F)(F)(F)F	inactive	> 39200	> 100	5.6	> 100	1.1	24000	Dose-dependent effect	5800	3360	Dose-dependent effect	544	Dose-dependent effect	768	Dose-dependent effect	inactive	Dose-dependent effect
Cc1cn(CCC[n+]2ccc(-c3cc[n+](Cc4cc(C[n+]5ccc(-c6cc[n+](CCCn7cc(C)c(=O)[nH]c7=O)cc6)cc5)cc(C[n+]5ccc(-c6cc[n+](Cc7cc(C[n+]8ccc(-c9cc[n+](Cc%10cc(C[n+]%11ccc(-c%12cc[n+](CCCn%13cc(C)c(=O)[nH]c%13=O)cc%12)cc%11)cc(C[n+]%11ccc(-c%12cc[n+](CCCn%13cc(C)c(=O)[nH]c%13=O)cc%12)cc%11)c%10)cc9)cc8)cc(C[n+]8ccc(-c9cc[n+](Cc%10cc(C[n+]%11ccc(-c%12cc[n+](Cc%13cc(C[n+]%14ccc(-c%15cc[n+](Cc%16cc(C[n+]%17ccc(-c%18cc[n+](CCCn%19cc(C)c(=O)[nH]c%19=O)cc%18)cc%17)cc(C[n+]%17ccc(-c%18cc[n+](CCCn%19cc(C)c(=O)[nH]c%19=O)cc%18)cc%17)c%16)cc%15)cc%14)cc(C[n+]%14ccc(-c%15cc[n+](Cc%16cc(C[n+]%17ccc(-c%18cc[n+](CCCn%19cc(C)c(=O)[nH]c%19=O)cc%18)cc%17)cc(C[n+]%17ccc(-c%18cc[n+](CCCn%19cc(C)c(=O)[nH]c%19=O)cc%18)cc%17)c%16)cc%15)cc%14)c%13)cc%12)cc%11)cc(C[n+]%11ccc(-c%12cc[n+](Cc%13cc(C[n+]%14ccc(-c%15cc[n+](Cc%16cc(C[n+]%17ccc(-c%18cc[n+](CCCn%19cc(C)c(=O)[nH]c%19=O)cc%18)cc%17)cc(C[n+]%17ccc(-c%18cc[n+](CCCn%19cc(C)c(=O)[nH]c%19=O)cc%18)cc%17)c%16)cc%15)cc%14)cc(C[n+]%14ccc(-c%15cc[n+](Cc%16cc(C[n+]%17ccc(-c%18cc[n+](CCCn%19cc(C)c(=O)[nH]c%19=O)cc%18)cc%17)cc(C[n+]%17ccc(-c%18cc[n+](CCCn%19cc(C)c(=O)[nH]c%19=O)cc%18)cc%17)c%16)cc%15)cc%14)c%13)cc%12)cc%11)c%10)cc9)cc8)c7)cc6)cc5)c4)cc3)cc2)c(=O)[nH]c1=O.F[P-](F)(F)(F)(F)F.F[P-](F)(F)(F)(F)F.F[P-](F)(F)(F)(F)F.F[P-](F)(F)(F)(F)F.F[P-](F)(F)(F)(F)F.F[P-](F)(F)(F)(F)F.F[P-](F)(F)(F)(F)F.F[P-](F)(F)(F)(F)F.F[P-](F)(F)(F)(F)F.F[P-](F)(F)(F)(F)F.F[P-](F)(F)(F)(F)F.F[P-](F)(F)(F)(F)F.F[P-](F)(F)(F)(F)F.F[P-](F)(F)(F)(F)F.F[P-](F)(F)(F)(F)F.F[P-](F)(F)(F)(F)F.F[P-](F)(F)(F)(F)F.F[P-](F)(F)(F)(F)F.F[P-](F)(F)(F)(F)F.F[P-](F)(F)(F)(F)F.F[P-](F)(F)(F)(F)F.F[P-](F)(F)(F)(F)F.F[P-](F)(F)(F)(F)F.F[P-](F)(F)(F)(F)F.F[P-](F)(F)(F)(F)F.F[P-](F)(F)(F)(F)F.F[P-](F)(F)(F)(F)F.F[P-](F)(F)(F)(F)F.F[P-](F)(F)(F)(F)F.F[P-](F)(F)(F)(F)F.F[P-](F)(F)(F)(F)F.F[P-](F)(F)(F)(F)F.F[P-](F)(F)(F)(F)F.F[P-](F)(F)(F)(F)F.F[P-](F)(F)(F)(F)F.F[P-](F)(F)(F)(F)F.F[P-](F)(F)(F)(F)F.F[P-](F)(F)(F)(F)F.F[P-](F)(F)(F)(F)F.F[P-](F)(F)(F)(F)F.F[P-](F)(F)(F)(F)F.F[P-](F)(F)(F)(F)F	inactive	1750	20	2.32	9	1.5	38.3	Dose-dependent effect	124	233	Dose-dependent effect	191	Dose-dependent effect	178	Dose-dependent effect	inactive	Dose-dependent effect
Cc1cn(CCC[n+]2ccc(-c3cc[n+](Cc4cc(C[n+]5ccc(-c6cc[n+](CCCn7cc(C)c(=O)[nH]c7=O)cc6)cc5)cc(-[n+]5ccc(-c6cc[n+](-c7cc(C[n+]8ccc(-c9cc[n+](CCCn%10cc(C)c(=O)[nH]c%10=O)cc9)cc8)cc(C[n+]8ccc(-c9cc[n+](CCCn%10cc(C)c(=O)[nH]c%10=O)cc9)cc8)c7)cc6)cc5)c4)cc3)cc2)c(=O)[nH]c1=O.F[P-](F)(F)(F)(F)F.F[P-](F)(F)(F)(F)F.F[P-](F)(F)(F)(F)F.F[P-](F)(F)(F)(F)F.F[P-](F)(F)(F)(F)F.F[P-](F)(F)(F)(F)F.F[P-](F)(F)(F)(F)F.F[P-](F)(F)(F)(F)F.F[P-](F)(F)(F)(F)F.F[P-](F)(F)(F)(F)F	inactive	> 32200	> 100	4.62	> 100	2.4	21000	Dose-dependent effect	3400	3080	Dose-dependent effect	660	Dose-dependent effect	724	Dose-dependent effect	inactive	Dose-dependent effect
